Results as given in ChEMBL document CHEMBL1140016, “Arylpropanolamines: selective beta3 agonists arising from strategies to mitigate phase I metabolic transformations” (Bioorg Med Chem Lett, 2007).

What was measured:
Homo sapiens [1] = species: Homo sapiens; test: Selectivity ratio of Ki for human adrenergic beta-1 receptor to Ki for human adrenergic beta-3 receptor
[2] = target: T1, Beta-3 adrenergic receptor (Homo sapiens, UniProt P13945); test: Displacement of [125I]iodocyanopindolol from cloned human adrenergic beta-3 receptor expressed in CHO cells; type: cell-based
Target sequence in this assay (P13945 whole entry): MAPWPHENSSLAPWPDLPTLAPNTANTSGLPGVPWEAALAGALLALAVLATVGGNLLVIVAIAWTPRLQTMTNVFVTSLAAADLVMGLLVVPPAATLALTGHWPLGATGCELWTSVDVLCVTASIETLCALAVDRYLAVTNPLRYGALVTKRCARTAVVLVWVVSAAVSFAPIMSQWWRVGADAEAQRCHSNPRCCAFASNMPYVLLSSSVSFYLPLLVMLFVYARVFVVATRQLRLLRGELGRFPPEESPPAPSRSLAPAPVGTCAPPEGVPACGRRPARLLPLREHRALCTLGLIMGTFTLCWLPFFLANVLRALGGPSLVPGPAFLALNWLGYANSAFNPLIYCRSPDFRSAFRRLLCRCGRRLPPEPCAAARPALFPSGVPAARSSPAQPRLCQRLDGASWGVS

[3] = target: T1, Beta-3 adrenergic receptor; test: Intrinsic activity at human cloned adrenergic beta3 receptor expressed in CHO cells assessed as cAMP accumulation relative to isoproterenol; type: functional, cell-based
Target sequence in this assay (P13945 whole entry, looked up): as the sequence (P13945 whole entry) above

Homo sapiens [4] = species: Homo sapiens; test: Selectivity ratio of Ki for adrenergic beta2 receptor Ki for adrenergic beta-3 receptor
[5] = target: Beta-2 adrenergic receptor (Homo sapiens, UniProt P07550); test: Displacement of [125I]iodocyanopindolol from human cloned adrenergic beta-2 receptor expressed in CHO cells; type: cell-based
Chain of Beta-2 adrenergic receptor (P07550 whole entry): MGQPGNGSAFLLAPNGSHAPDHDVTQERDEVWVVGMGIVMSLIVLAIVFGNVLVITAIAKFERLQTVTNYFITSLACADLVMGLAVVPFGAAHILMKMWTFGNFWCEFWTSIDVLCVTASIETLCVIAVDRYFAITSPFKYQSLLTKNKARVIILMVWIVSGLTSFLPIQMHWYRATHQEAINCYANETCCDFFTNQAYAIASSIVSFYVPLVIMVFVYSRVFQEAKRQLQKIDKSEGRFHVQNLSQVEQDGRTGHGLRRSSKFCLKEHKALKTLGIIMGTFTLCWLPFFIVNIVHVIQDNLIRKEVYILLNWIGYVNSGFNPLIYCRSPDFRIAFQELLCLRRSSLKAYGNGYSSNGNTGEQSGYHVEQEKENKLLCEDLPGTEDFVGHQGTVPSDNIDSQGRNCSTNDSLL

[6] = target: Beta-1 adrenergic receptor (Homo sapiens, UniProt P08588); test: Displacement of [125I]iodocyanopindolol from human cloned adrenergic beta-1 receptor expressed in CHO cells; type: cell-based
Chain of Beta-1 adrenergic receptor (P08588 whole entry): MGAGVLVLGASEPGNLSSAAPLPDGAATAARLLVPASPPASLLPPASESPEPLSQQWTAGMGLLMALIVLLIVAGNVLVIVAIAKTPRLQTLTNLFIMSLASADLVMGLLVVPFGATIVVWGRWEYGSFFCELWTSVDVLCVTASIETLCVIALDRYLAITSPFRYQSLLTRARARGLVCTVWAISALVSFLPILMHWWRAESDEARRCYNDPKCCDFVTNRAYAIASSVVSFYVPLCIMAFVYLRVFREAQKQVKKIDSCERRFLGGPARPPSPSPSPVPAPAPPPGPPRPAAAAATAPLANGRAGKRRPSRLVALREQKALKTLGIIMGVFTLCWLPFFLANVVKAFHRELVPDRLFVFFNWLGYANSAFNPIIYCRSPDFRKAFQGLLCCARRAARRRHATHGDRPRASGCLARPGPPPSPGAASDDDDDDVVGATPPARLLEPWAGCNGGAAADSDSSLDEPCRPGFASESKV

[7] = target: Beta-1 adrenergic receptor (Cavia porcellus) (UniProt B0FL73); test: Intrinsic activity at adrenergic beta-1 receptor in spontaneously beating guinea pig atria assessed as acceleration in contraction relative to isoproterenol
Chain of Beta-1 adrenergic receptor (Cavia porcellus) (B0FL73 1-467): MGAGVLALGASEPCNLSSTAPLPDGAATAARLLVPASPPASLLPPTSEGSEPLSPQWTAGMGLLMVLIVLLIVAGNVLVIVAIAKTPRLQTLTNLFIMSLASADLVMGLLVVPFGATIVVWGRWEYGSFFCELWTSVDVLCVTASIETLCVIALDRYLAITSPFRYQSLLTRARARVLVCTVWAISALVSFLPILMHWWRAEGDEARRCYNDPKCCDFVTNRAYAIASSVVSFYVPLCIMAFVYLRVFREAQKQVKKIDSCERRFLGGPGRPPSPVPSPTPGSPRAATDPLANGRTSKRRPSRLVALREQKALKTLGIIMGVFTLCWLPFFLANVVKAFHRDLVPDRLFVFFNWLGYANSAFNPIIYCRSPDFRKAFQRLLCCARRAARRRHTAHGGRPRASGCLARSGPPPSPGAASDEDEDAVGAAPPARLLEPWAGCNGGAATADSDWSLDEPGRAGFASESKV

African green monkey [8] = test: Effect on tachycardia in African green monkey assessed as change in heart rate at 0.1 mg/kg, iv; type: functional, Chlorocebus sabaeus
In short: (§1)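 Single iv dose given to ketamine-sedated African green monkeys, either 0.1 or 0.5 mg/kg as the line states. Three read-outs were recorded after dosing: change in serum free fatty acids (β3 lipolysis), change in serum K+ (a decrease is β2-mediated) and change in heart rate (β1/β2 tachycardia). Changes were tested for significance at P < 0.05.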

African green monkey [9] = test: Effect on African green monkey assessed as change in free fatty acid level at 0.1 mg/kg, iv; type: functional, Chlorocebus sabaeus; in short: as §1
African green monkey [10] = test: Effect on potassium levels in African green monkey serum at 0.1 mg/kg, iv; type: functional, Chlorocebus sabaeus; parameters: unit not given beside the values; in short: as §1

SMILES	Ratio Ki (Homo sapiens [1])	Ki [2] [nM]	Intrinsic activity [3] [%]	Ratio Ki (Homo sapiens [4])	Ki [5] [nM]	Ki [6] [nM]	Intrinsic activity [7] [%]	Activity (African green monkey [8])	Activity (African green monkey [9])	Activity (African green monkey [10])
COc1ccc(CNC[C@H](O)COc2ccc(O)c(NS(C)(=O)=O)c2)cc1	3	360	46	0.4	–	–	–	–	–	–
COc1cccc([C@H](CCc2ccccc2)NC[C@H](O)Cc2ccc(O)c(NS(C)(=O)=O)c2)c1	1	390	44	0.5	200	570	–	–	–	–
COc1cccc([C@@H](Cc2ccccc2)NC[C@H](O)Cc2ccc(O)c(NS(C)(=O)=O)c2)c1	–	1100	27	–	2700	> 10000	0	–	–	–
CS(=O)(=O)Nc1cc(CC[C@@H](O)CN[C@H](Cc2ccccc2)c2ccc(OC(F)F)cc2)ccc1O	38	880	40	7	–	–	–	–	–	–
COc1ccc([C@H](NC[C@H](O)c2ccc(O)c(NS(C)(=O)=O)c2F)C(=O)Nc2ccccc2)cc1	–	–	58	–	–	–	–	–	–	–
COc1ccc(CCNCC(O)Cc2ccc(O)c(NS(C)(=O)=O)c2)cc1OC (configuration not stated)	0.6	7300	35	0.1	–	–	–	–	–	–
CS(=O)(=O)Nc1c(O)ccc([C@@H](O)CN)c1F	–	120000	0	–	–	–	–	–	–	–
COc1ccc(CNCC(O)Cc2ccc(O)c(NS(C)(=O)=O)c2)cc1 (configuration not stated)	2	1100	50	0.3	–	–	–	–	–	–
COc1ccc([C@@H](Cc2ccccc2)NC[C@H](O)Cc2ccc(O)c(NS(C)(=O)=O)c2)cc1OC	–	25	43	–	1500	> 10000	0	–	–	–
CS(=O)(=O)Nc1cc(OC[C@@H](O)CN)ccc1O	0.08	15000	47	0.04	–	–	–	–	–	–
COc1ccc(CNC[C@H](O)CCc2ccc(O)c(NS(C)(=O)=O)c2)cc1	1	3700	42	1	–	–	–	–	–	–
COc1ccc([C@@H](Cc2ccccc2)NC[C@H](O)Cc2ccc(O)c(NS(C)(=O)=O)c2)cc1	–	460	30	–	3100	> 10000	0	–	–	–
CS(=O)(=O)Nc1cc([C@@H](O)CN)ccc1O	–	17000	93	–	–	–	–	–	–	–
COc1ccc([C@H](Cc2ccccc2)NC[C@H](O)Cc2ccc(O)c(NS(C)(=O)=O)c2)cc1OC	–	150	70	–	820	47000	48	–	–	–
COc1ccc([C@H](NC[C@H](O)c2ccc(O)c(NS(C)(=O)=O)c2)C(=O)Nc2ccccc2)cc1 (stereo in doubt; 1a)	–	–	119	–	–	–	–	–	–	–
COc1ccc([C@H](CCc2cccc(Cl)c2)NC[C@H](O)Cc2ccc(O)c(NS(C)(=O)=O)c2)cc1OC	14	29	57	1	26	420	–	–	–	–
COc1ccc([C@H](Cc2ccccc2)NC[C@@H](O)Cc2ccc(O)c(NS(C)(=O)=O)c2)cc1OC	–	9	62	–	24	560	75	–	–	–

Now from value to molecule, other results behind:

Ratio Ki (Homo sapiens [1])	Ki [2] [nM]	Intrinsic activity [3] [%]	Ratio Ki (Homo sapiens [4])	Ki [5] [nM]	Ki [6] [nM]	SMILES	Intrinsic activity [7] [%]	Activity (African green monkey [8])	Activity (African green monkey [9])	Activity (African green monkey [10])
–	8	70	–	1070	3200	COc1ccc([C@@H](Cc2ccccc2)NC[C@@H](O)Cc2ccc(O)c(NS(C)(=O)=O)c2)cc1O	–	–	–	–
112	160	60	27	–	–	COc1ccc([C@@H](Cc2ccccc2)NC[C@H](O)CCc2ccc(O)c(NS(C)(=O)=O)c2)cc1OC	–	–	–	–
–	110	44	–	350	3600	COc1cccc([C@@H](Cc2ccccc2)NC[C@@H](O)Cc2ccc(O)c(NS(C)(=O)=O)c2)c1	–	–	–	–
3	340	60	0.6	–	–	CS(=O)(=O)Nc1cc(C[C@H](O)CNC(c2ccc(OC(F)F)cc2)c2ccc(OC(F)F)cc2)ccc1O	–	–	–	–
58	7	65	13	–	–	COc1ccc([C@@H](Cc2ccccc2Cl)NC[C@@H](O)Cc2ccc(O)c(NS(C)(=O)=O)c2)cc1OC	–	–	–	–
39	7	73	8	57	270	COc1ccc([C@H](CCc2ccccc2Cl)NC[C@H](O)Cc2ccc(O)c(NS(C)(=O)=O)c2)cc1OC	–	–	–	–
–	133	70	–	38	1500	CS(=O)(=O)Nc1cc(C[C@H](O)CN[C@H](Cc2ccccc2)c2ccc(Cl)c(Cl)c2)ccc1O	–	–	–	–
–	7	86	–	–	–	COc1ccc(C(C)(C)NC[C@H](O)c2ccc(O)c(NS(C)(=O)=O)c2)cc1	–	–	–	–
24	24	68	6	–	–	COc1ccc([C@@H](Cc2ccc(Cl)cc2)NC[C@@H](O)Cc2ccc(O)c(NS(C)(=O)=O)c2)cc1OC	–	–	–	–
24	31	93	9	280	730	COc1ccc([C@H](CCc2ccccc2)NC[C@H](O)Cc2ccc(O)c(NS(C)(=O)=O)c2)cc1	–	–	–	–
–	53	65	–	510	6000	COc1ccc([C@@H](Cc2ccccc2)NC[C@@H](O)Cc2ccc(O)c(NS(C)(=O)=O)c2)cc1	–	–	–	–
3	170	75	0.2	–	–	COc1ccc(CC(Cc2ccc(OC)c(OC)c2)NC[C@@H](O)Cc2ccc(O)c(NS(C)(=O)=O)c2)cc1OC	–	–	–	–
8	59	86	1	71	490	CS(=O)(=O)Nc1cc(C[C@@H](O)CN[C@@H](CCc2ccccc2)c2ccc(OC(F)F)c(OC(F)F)c2)ccc1O	–	–	–	–
52	6	68	13	–	–	COc1ccc([C@@H](Cc2cccc(Cl)c2)NC[C@@H](O)Cc2ccc(O)c(NS(C)(=O)=O)c2)cc1OC	–	6	0.92	-0.55
66	5	48	7	–	–	CS(=O)(=O)Nc1cc(OC[C@@H](O)CN[C@H](Cc2ccccc2)c2ccc(OC(F)F)cc2)ccc1O	–	–	–	–
–	19	60	–	102	690	CS(=O)(=O)Nc1cc(C[C@H](O)CN[C@H](Cc2ccccc2)c2ccc(OC(F)F)c(OC(F)F)c2)ccc1O	0	–	–	–
–	200	88	–	–	–	COc1ccc(C(C)(C)NC[C@H](O)c2ccc(O)c(NS(C)(=O)=O)c2F)cc1	–	–	–	–
120	3	67	15	–	–	COc1ccc([C@@H](Cc2ccccc2)NC[C@H](O)COc2ccc(O)c(NS(C)(=O)=O)c2)cc1OC	–	–	–	–
–	270	77	–	–	–	CS(=O)(=O)Nc1c(O)ccc([C@@H](O)CN[C@H](Cc2ccccc2)c2ccc(OC(F)F)cc2)c1F	–	–	–	–
